Rows were chosen to be rich in hits. Some 1.6% of all compounds tested hit in one or more screens of this group.
F508del corr = F508del CFTR correction, initial screen, CFBE line, single point. CFBE cells, YFP halide quenching; stimulated with forskolin plus potentiator P3; % fluorescence drop versus neutral controls. activity (quench increase), % at 7.58 µM. 350,000 tested, 0.36% active. AID 720511, 2013;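 active = mean added fluorescence quench of at least 8% versus neutral control, with both replicates also reaching 8%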;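 also: cells transiently co-express mutant CFTR-F508del with the halide-sensitive YFP; corrector assay measuring rescue of mutant channel to the surface after 24 h compound exposure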
SUMO1 PPI mod = modulators of SUMO1 protein-protein interactions, primary screen, biochemical, uHTS; inhibition, % at 20 µM; Small ubiquitin-related modifier 1 (Homo sapiens), P63165; 360,000 tested, 0.33% active; SUMO1 binding to a labelled peptide, TR-FRET, 1 h; in the data active = inhibition above about 37%
Target sequence (P63165 whole entry, looked up): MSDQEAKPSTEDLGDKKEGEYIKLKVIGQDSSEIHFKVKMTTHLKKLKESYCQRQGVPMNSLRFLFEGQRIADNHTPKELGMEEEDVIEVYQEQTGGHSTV
Scp1 inh = Scp-1 phosphatase inhibitors, primary screen, biochemical, colorimetric, uHTS. Recombinant Scp1, phosphopeptide, malachite green phosphate absorbance. inhibition, % at 20 µM. 340,000 tested, 0.88% active. AID 493091, 2011;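 active = inhibition above about 50% at 20 µM, limit read from the data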
Target sequence (Q9GZU7 76-261 limits assumed): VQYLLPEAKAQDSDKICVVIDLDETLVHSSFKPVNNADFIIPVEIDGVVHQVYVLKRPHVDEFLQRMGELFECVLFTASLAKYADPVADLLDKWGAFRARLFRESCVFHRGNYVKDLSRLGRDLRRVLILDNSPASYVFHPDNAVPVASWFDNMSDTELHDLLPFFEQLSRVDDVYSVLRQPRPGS
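Test system: SCP-1 phosphatase catalytic domain, residues 76-261 | Compound dosing: One concentration, 20 µM, with 1.0% DMSO | Schedule: 45 min room-temperature reaction, 5 min colour, 30 min stabiliser | Detection: Absorbance at 630 nm | Read-out basis: % inhibition of SCP-1 phosphate liberation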
DNMT1 inh = human DNMT1 methyltransferase inhibitors, primary screen, biochemical, molecular beacon, fluorescence, HinP1I cleavage, uHTS | DNA (cytosine-5)-methyltransferase 1 (Homo sapiens), P26358 | inhibition (reported as % activation of signal), % at 10 µM | 360,000 tested, 0.83% active | AID 588458, 2011; in the data active = inhibition above about 50%
STEP block = STEP phosphatase inhibitors, primary screen, biochemical, fluorescence intensity, uHTS | inhibition, % at 20 µM | recombinant STEP, OMFP fluorogenic substrate | Tyrosine-protein phosphatase non-receptor type 5 (Homo sapiens), P54829 | 360,000 tested, 0.25% active;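 active = inhibition at 20 µM, scaled per plate between control wells, above about 37%, limit read from the data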
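Assay system: isolated STEP enzyme / Timing: 20 min at room temperature, dark / Doses: 20 µM, 1% DMSO / Technique: fluorescence intensity, excitation 480 nm, emission 540 nm / Reagent: fluorogenic phosphatase substrate OMFP at 25 µM final / Measure: percent inhibition scaled to no-enzyme and uninhibited-enzyme controls, plate-pattern corrected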
LMPTP inh = LMPTP phosphatase inhibitors, primary screen, biochemical, fluorescence intensity, uHTS; Low molecular weight phosphotyrosine protein phosphatase (Homo sapiens), P24666; recombinant LMPTP-A, OMFP fluorogenic substrate; inhibition, % at 20 µM; 360,000 tested, 0.22% active; AID 651560, 2012;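 active = compounds that cut the enzyme signal by at least half of the control window in the single-dose screen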
Target sequence (P24666 whole entry, looked up): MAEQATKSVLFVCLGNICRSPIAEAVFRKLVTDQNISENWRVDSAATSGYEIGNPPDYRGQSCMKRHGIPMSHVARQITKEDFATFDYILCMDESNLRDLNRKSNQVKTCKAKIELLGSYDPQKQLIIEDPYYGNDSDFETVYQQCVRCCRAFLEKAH
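Test system – LMPTP-A enzyme · Amount – LMPTP-A at 0.625 nM final in the reaction · Buffer or medium – Bis-Tris pH 6.0, DTT, detergent · Reagent – OMFP 400 µM · Doses – single 20 µM dose · Schedule – reaction 50 min, room temperature, dark · Detection – fluorescence intensity of OMFP turnover product · Evaluation – percent inhibition versus substrate-only and uninhibited controls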
Each line names hits and unclear results; the compound was inactive in the other large screens.

C[C@@H]1CCCCO[C@@H](CN(C)Cc2ccc(Cl)c(Cl)c2)[C@H](C)CN([C@@H](C)CO)C(=O)c2cc(NC(=O)Nc3ccc(F)cc3)ccc2O1	none (no result: SUMO1 PPI mod, Scp1 inh, DNMT1 inh, STEP block, LMPTP inh)
COc1ccccc1Cc1c(-c2ccc(Cl)cc2)nc2ccc(Br)cn12	F508del corr 10.3 (no result: Scp1 inh)
COc1ccc(S(=O)(=O)Nc2ccc3c(c2)C(=O)N([C@@H](C)CO)C[C@@H](C)[C@H](CN(C)Cc2ccncc2)OCCCC[C@H](C)O3)cc1	none (no result: SUMO1 PPI mod, Scp1 inh, DNMT1 inh, STEP block, LMPTP inh)
Nc1cccc2c1C(=O)N(CCOc1ccccc1F)C2=O	Scp1 inh 56.1
Cc1ccc(-c2csc(N(CCCN(C)C)C(=O)c3ccco3)n2)cc1	none
CC1(C(=O)NCC2CC2)Cc2c(-c3ccccc3)ccnc2O1 (stereo unspecified)	none (no result: Scp1 inh)
O=C(O)CCN1C(=O)/C(=C\c2ccc(-c3nc4ccccc4s3)o2)SC1=S	SUMO1 PPI mod 86.6, Scp1 inh 63.0, DNMT1 inh 109.0, STEP block 79.0 (no result: F508del corr)
Cc1cc(=O)oc2cc(OCC(=O)Nc3ccccc3C(N)=O)c(Cl)cc12	SUMO1 PPI mod 61.9
O=c1c2cc(Cl)ccc2nc(-c2ccc(Cl)c(Cl)c2)n1O	LMPTP inh 54.4
O=C1C=C(Nc2ccccc2C(=O)O)c2ccccc2C1=O	DNMT1 inh 55.2
COc1ccccc1/C=C/C=N/n1c(-c2n[nH]c3c2CCC3)n[nH]c1=S	none
C[C@@H]1CN([C@H](C)CO)C(=O)c2cc(NC(=O)Nc3ccccc3)ccc2O[C@@H](C)CCCCO[C@H]1CN(C)C	none (no result: SUMO1 PPI mod, Scp1 inh, DNMT1 inh, STEP block, LMPTP inh)
CCCCN1C=C(C(=O)OC)C(c2ccccc2Cl)C(C(=O)OC)=C1	SUMO1 PPI mod 45.7 (no result: F508del corr)
CCCCCCCCCn1c2c(c(=N)c3c1CCC3)CCC2	none (no result: F508del corr)
COc1ccc(S(=O)(=O)N(C)C[C@H]2Oc3ccc(NC(=O)Nc4ccc(C(F)(F)F)cc4)cc3C(=O)N([C@@H](C)CO)C[C@@H]2C)cc1	none (no result: SUMO1 PPI mod, Scp1 inh, DNMT1 inh, STEP block, LMPTP inh)
CO[C@@H]1CN(C)C(=O)c2ccc(NC(C)=O)cc2OC[C@@H](C)N(Cc2ccccn2)C[C@@H]1C	none (no result: SUMO1 PPI mod, Scp1 inh, DNMT1 inh, STEP block, LMPTP inh)
CC(=O)Nc1ccc(CNc2nc(NCC3CC3)nc3ccsc23)cc1	LMPTP inh 59.6 (no result: Scp1 inh)
CCOC(=O)[C@H]1[C@@H]2C(=O)N3CCC[C@H]3[C@H](O[Si](C(C)C)(C(C)C)C(C)C)[C@H]2C=C2CCN(S(=O)(=O)c3ccc(C)cc3)C[C@H]21	none (no result: SUMO1 PPI mod, Scp1 inh, DNMT1 inh, STEP block, LMPTP inh)
Cc1ccc(C(=O)N[C@H](C(=O)OCc2nnc(-c3ccccc3)o2)C(C)C)cc1	none
O=C1C(=Cc2cn(-c3ccccc3)nc2-c2ccc(OCc3ccc(Cl)cc3)cc2)SC(=S)N1CCS(=O)(=O)O	SUMO1 PPI mod 109.8, LMPTP inh 93.7 (no result: Scp1 inh)
C[C@H](CO)N1C[C@H](C)[C@H](CN(C)C(=O)NC2CCCCC2)Oc2cc(C#Cc3cccc(F)c3)ccc2S1(=O)=O	F508del corr 8.4 (no result: SUMO1 PPI mod, Scp1 inh, DNMT1 inh, STEP block, LMPTP inh)
O=S(c1cc(Cl)cc(Cl)c1O)c1cc(Cl)cc(Cl)c1O	SUMO1 PPI mod 43.2 (no result: Scp1 inh, DNMT1 inh, STEP block)
CCCCCC(=O)Nc1cc(S(=O)(=O)O)cc2cc(S(=O)(=O)O)cc(O)c12	SUMO1 PPI mod 118.5, Scp1 inh 101.9, STEP block 98.9, LMPTP inh 95.7
O=C(O)CCCN1C(=O)/C(=C\c2ccco2)SC1=S	DNMT1 inh 57.7
Cc1ccc(S(=O)(=O)Nc2ccc3c(c2)C(=O)N([C@@H](C)CO)C[C@H](C)[C@H](CN(C)C(=O)CCC(F)(F)F)OCCCC[C@@H](C)O3)cc1	none (no result: SUMO1 PPI mod, Scp1 inh, DNMT1 inh, STEP block, LMPTP inh)
CN(C)c1ccc2c(c1)[C@H]1C[C@@H](CC(=O)NCc3ccc(Cl)cc3)O[C@@H](CO)[C@H]1O2	none (no result: SUMO1 PPI mod, Scp1 inh, DNMT1 inh, STEP block, LMPTP inh)
COc1ccc(S(=O)(=O)Nc2ccc3c(c2)CC(=O)N([C@@H](C)CO)C[C@@H](C)[C@@H](CN(C)C(=O)Nc2ccc(F)cc2)O3)cc1	none (no result: SUMO1 PPI mod, Scp1 inh, DNMT1 inh, STEP block, LMPTP inh)

Screening results as filed in PubChem BioAssay.
